Assays:
[1] = target: T1, P2Y purinoceptor 12 (Homo sapiens, UniProt Q9H244); experiment: Antagonist activity at human P2Y12 receptor assessed as inhibition of ADP-induced platelet-rich plasma aggregation by turbidimetric method; format: functional, cell-free
[2] = Effective half life in Sprague-Dawley rat at 2 mg/kg, iv and 5 mg/kg, po; format: ADME, organism-based; settings: in vivo
Method in brief: (§1)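 Male Sprague–Dawley rats, n = 2–4. Dosed by iv infusion at 2 mg/kg and orally at 5 mg/kg.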

[3] = Clearance in Sprague-Dawley rat at 2 mg/kg, iv and 5 mg/kg, po; format: ADME, organism-based; settings: in vivo; method in brief: as §1
[4] = Volume of distribution at steady state in Sprague-Dawley rat at 2 mg/kg, iv and 5 mg/kg, po; format: ADME, organism-based; settings: in vivo, read-out: Vdss; method in brief: as §1
[5] = target: T1, P2Y purinoceptor 12; experiment: Binding affinity to human recombinant P2Y12 receptor expressed in CHO cells; format: cell-based
[6] = test system: Salmonella enterica subsp. enterica; experiment: Toxicity in Salmonella Typhimurium by Ames test; format: organism-based; settings: salmonella enterica subsp. enterica serovar typhimurium
[7] = test system: Rattus norvegicus; experiment: Antithrombotic activity in po dosed rat arterial thrombosis model assessed as inhibition of ferric chloride-induced thrombus formation; format: functional, organism-based
[8] = Drug concentration in rat bile at 2 mg/kg, iv after 4 hrs; format: ADME, organism-based; set-up: dose 2 mg/kg, route intravenous; settings: read-out: Drug uptake
Method in brief: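 Rats dosed at 2 mg/kg iv; bile collected over 4 h and the fraction of dose recovered determined.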

[9] = Solubility of the compound; format: physicochemical

T1 sequence (Q9H244 whole entry): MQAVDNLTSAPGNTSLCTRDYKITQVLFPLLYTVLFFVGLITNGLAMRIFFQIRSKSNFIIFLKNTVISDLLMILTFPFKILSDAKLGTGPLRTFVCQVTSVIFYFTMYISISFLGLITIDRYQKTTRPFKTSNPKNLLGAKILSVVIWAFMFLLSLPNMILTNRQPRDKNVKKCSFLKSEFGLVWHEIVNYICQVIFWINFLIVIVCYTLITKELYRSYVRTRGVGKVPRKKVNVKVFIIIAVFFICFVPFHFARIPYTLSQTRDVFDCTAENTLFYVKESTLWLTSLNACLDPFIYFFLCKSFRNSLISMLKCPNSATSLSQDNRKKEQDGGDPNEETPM

- Kb [1]: 300 nM
- half-life [2]: 42 min
- clearance [3]: 3 mL/min/kg
- Vd [4]: 0.3 L/kg
- Kb [5]: 8.5 nM
- Ki [5]: 15 nM
- dose excreted at 4 h [8]: 70%
- solubility [9]: Soluble
SMILES: CCCCCOC(=O)N1CCN(C(=O)[C@H](CCC(=O)O)NC(=O)c2cc(N3CCC(COC)CC3)cc(-c3ccccc3)n2)CC1
- Activity [6]: Non-toxic
- Activity [7]: Dose-dependent effect
